The results in this text go back to ChEMBL document CHEMBL3120073, “Simplified pretubulysin derivatives and their biological effects on cancer cells” (J Nat Prod, 2014).

The structures appear in SMILES notation. pEC50, pIC50: −log10 of the molar value. Active and inactive are the calls of the source. The calls are words filed in the database; no cut-off is given here.

For data set [1], the system named is CCRF-CEM VCR/R. As to the kind of experiment: (§1) Induction of apoptosis in human CCRF-CEM VCR/R cells at 2.5 uM after 72 hrs by CellTitre-Blue assay relative to control. The class given is functional. Put shortly:
(§2)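 CCRF-CEM-VCR-R cells treated 72 h at 2.5, 1, 0.1 or 0.01 μM; vincristine reference at 2.5 μM. Viability read by CellTiterBlue, reagent added for 2 h at 37 °C, fluorescence measured. Results given as percent of mock-treated control. Three independent experiments in quadruplicate, means ± SEM, t test.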

Data set [2] has as its system MDA-MB-231. Put plainly: Cytotoxicity against human MDA-MB-231 cells at 1 to 1000 nM after 72 hrs by CellTitre-Blue assay. The class given is functional, cell-based. Put shortly: (§3)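 MDA-MB-231 cells in 96-well plates were exposed to serial dilutions (0.1–1000 nM) for 72 h. CellTiterBlue reagent was added for 2 h at 37 °C and fluorescence was read. Viability is expressed as % of mock-treated control, from which IC50 was taken. Three independent experiments, quadruplicate.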

Data set [3] has as its system MDA-MB-231. As to the kind of experiment: Antimigratory activity against human MDA-MB-231 cells at 1 uM after 18 hrs by wound healing assay. The class given is functional, cell-based. Put shortly:
(§4)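 MDA-MB-231 grown to 100% confluence in 96-well plates (2 × 10^5 per well). A ~1 mm scratch was made, detached cells were washed off and compound or DMSO was added for 16–18 h. Cells were fixed in 4% formaldehyde, stained with crystal violet and imaged. Covered area was corrected by an unscratched-and-fixed 0% control and expressed relative to DMSO (100%). Three independent experiments, quintuplicate.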

The subject of data set [4] is MDA-MB-231. Put plainly: Antimigratory activity against human MDA-MB-231 cells assessed as reduction in wound closure at 100 nM after 18 hrs by wound healing assay. The class given is functional. In short, it runs like this:
as §4

The test system of data set [5] is MDA-MB-231. Put plainly: Cell cycle arrest in human MDA-MB-231 cells assessed as accumulation at G2/M phase at 10 nM after 48 hrs by propidium iodide staining-based flow cytometry. Format: functional.
Data set [6] relates to MDA-MB-231. Put plainly: Cell cycle arrest in human MDA-MB-231 cells assessed as reduction in G1 phase at 100 nM after 48 hrs by propidium iodide staining-based flow cytometry. The class given is functional.
For data set [7], the system named is MDA-MB-231. As to the kind of experiment: Cell cycle arrest in human MDA-MB-231 cells assessed as accumulation at G2/M phase at 100 nM after 48 hrs by propidium iodide staining-based flow cytometry (reference value: 22%). Format: functional.
The test system of data set [8] is MDA-MB-231. Put plainly: Cytotoxicity against human MDA-MB-231 cells after 72 hrs by CellTitre-Blue assay. Format: functional, cell-based. Conditions: MDA-MB-231, 72 h. Put shortly:
as §3

The target of data set [9] is T1, Tubulin (Homo sapiens) (UniProt P68371+Q9H4B7+P0DPH7+P68366+Q13509+Q71U36+P04350+Q3ZCM7+P07437+P68363+Q9BQE3+Q6PEY2+Q13885+Q9BVA1+Q9BUF5). Put plainly: Inhibition of tubulin polymerization in human T24 cells at 100 nM after 24 hrs by Hoechst 33342 staining-based immunohistochemistry. The class given is cell-based. The settings on record: T-24. Put shortly:
(§5)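 Cells (MDA-MB-231, or T-24 bladder carcinoma) were treated for 24 h at 1–1000 nM, or with DMSO (0.1%). Monomers were extracted for 2 min (80 mM PIPES pH 6.8, 1 mM MgCl2, 5 mM EGTA, 0.5% Triton X-100), then fixed with 0.5% glutaraldehyde and reduced with NaBH4. Staining used BSA blocking, anti-α-tubulin, an AlexaFluor 488 secondary and Hoechst 33342, with confocal imaging.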

Data set [10] has as its target T1, Tubulin (Homo sapiens). Put plainly: Inhibition of tubulin polymerization in human MDA-MB-231 cells assessed as disruption of tubulin cytoskeleton at 100 nM after 24 hrs by Hoechst 33342 staining-based immunohistochemistry. Format: cell-based. Put shortly:
as §5

Data set [11] in a line: Cytotoxicity against human HMEC1 cells after 72 hrs by crystal violet staining assay. Format: functional, cell-based. The settings on record: HMEC-1, 72 h.
Data set [12] in a line: as §1. The class given is functional. Put shortly:
as §2

A short description of data set [13]: (§6) Induction of apoptosis in human CCRF-CEM VCR/R cells at 1 uM after 72 hrs by CellTitre-Blue assay relative to control. The class given is functional. In short, it runs like this:
as §2

Data set [14] has as its system MDA-MB-231. Put plainly: Cell cycle arrest in human MDA-MB-231 cells assessed as accumulation at G2/M phase at 10 nM after 48 hrs by propidium iodide staining-based flow cytometry (reference value: 22%). Format: functional.
The next data set deals with PBMC. Put plainly: Cytotoxicity against human PBMC at 1 uM after 24 to 72 hrs by MTT assay. Format: cell-based.
Data set [15] addresses T1, Tubulin (Homo sapiens). Put plainly: Inhibition of tubulin polymerization in human T24 cells at 10 nM after 24 hrs by Hoechst 33342 staining-based immunohistochemistry. The settings on record: T-24. The class given is cell-based.
In data set [16] the target is T1, Tubulin (Homo sapiens). Put plainly: Inhibition of tubulin polymerization in human MDA-MB-231 cells assessed as disruption of tubulin cytoskeleton at 10 nM after 24 hrs by Hoechst 33342 staining-based immunohistochemistry. Format: cell-based. Put shortly:
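MDA-MB-231 cells treated 24 h at 1, 10, 100 or 1000 nM, or DMSO 0.1%. Extracted 2 min in PIPES pH 6.8/MgCl2/EGTA/0.5% Triton buffer, fixed with 0.5% glutaraldehyde, reduced with NaBH4, blocked with 0.2% BSA. Anti-α-tubulin 1 h, then AlexaFluor 488 secondary plus Hoechst 33342 for 45 min. Imaged by laser scanning microscopy.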

For data set [17], the system named is CCRF-CEM VCR/R. Described as §6. The class given is functional. In short, it runs like this: as §2
Data set [18] can be described thus: Induction of apoptosis in human CCRF-CEM VCR/R cells assessed as cell viability at 2.5 uM after 72 hrs by CellTitre-Blue assay relative to control. Format: functional. The settings on record: read-out: Activity. In short, it runs like this: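 Vincristine-resistant CCRF-CEM-VCR-R cells in 96-well plates were treated for 72 h at 0.01, 0.1, 1 or 2.5 μM. Viability was read by CellTiterBlue as % of mock-treated control. Three independent experiments, quadruplicate; t test.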

Data set [19] is described as follows: Induction of apoptosis in human CCRF-CEM VCR/R cells at 1 uM after 48 hrs by propidium iodide staining-based flow cytometry. The class given is functional. In short, it runs like this:
(§7)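 CCRF-CEM or CCRF-CEM-VCR-R cells were treated for 48 h. Cells were permeabilized in hypotonic propidium iodide solution and analysed by flow cytometry in logarithmic mode. Apoptosis was scored as the sub-G1 (DNA fragmentation) percentage.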

The next data set deals with CCRF-CEM. Put plainly: Induction of apoptosis in human CCRF-CEM cells at 1 to 100 nM after 48 hrs by propidium iodide staining-based flow cytometry. The class given is functional, cell-based. Put shortly: as §7

Regarding `CC[C@H](C)[C@H](NC(=O)[C@H]1CCCCN1C)C(=O)N(C)[C@H](CCc1cccc(C(=O)N[C@@H](Cc2ccccc2)C[C@H](C)C(=O)O)c1)C(C)C`, the result with CCRF-CEM VCR/R [1], in the data set with MDA-MB-231 [2], in the data set on MDA-MB-231 [3] and in the data set with MDA-MB-231 [6] was Active. For the same molecule, the result with MDA-MB-231 [4] and in the data set on MDA-MB-231 [5] was inactive. Also, in the data set on MDA-MB-231 [7], the Activity was 33%. Moreover, the pIC50 with MDA-MB-231 [8] is 7.00. The inhibition result at Tubulin (Homo sapiens) [9] and at Tubulin (Homo sapiens) [10] was “Active” each time. In addition, the pEC50 in data set [11] is 7.88.
`CC[C@H](C)[C@H](NC(=O)[C@H]1CCCCN1C)C(=O)N(C)[C@H](CCc1nc(C(=O)N[C@@H](Cc2ccccc2)C[C@H](C)C(=O)O)cs1)C(C)C`: the Activity in data set [12] is 30%; in data set [13], 70%; in the data set on MDA-MB-231 [14] it was greater than 30%; in the data set with PBMC it was “Toxic”. Further, the outcome in the data set on MDA-MB-231 [2] and in the data set with MDA-MB-231 [3] was Active. The molecule further had a negative logarithm of the IC50 (pIC50) with MDA-MB-231 [8] of 9.22. Also, the inhibition result on Tubulin (Homo sapiens) [15] and on Tubulin (Homo sapiens) [16] was “Active” each time.
With `CC[C@H](C)[C@H](NC(=O)[C@H]1CCCCN1C)C(=O)N(C)[C@H](CCc1nc(C(=O)N[C@H](CCC(=O)O)Cc2ccccc2)cs1)C(C)C`, the result in the data set with CCRF-CEM VCR/R [1], in the data set with CCRF-CEM VCR/R [17], in the data set on MDA-MB-231 [2], in the data set with MDA-MB-231 [3] and in the data set on MDA-MB-231 [6] was Active. Besides, the Activity with MDA-MB-231 [4] was 35%; in the data set on MDA-MB-231 [7], 60%. For the same molecule, the outcome in the data set on MDA-MB-231 [5] was inactive. This molecule had a negative-log IC50 (pIC50) with MDA-MB-231 [8] of 8.00. For the same molecule, the inhibition entry at Tubulin (Homo sapiens) [15] and on Tubulin (Homo sapiens) [16] was “Active” throughout. In data set [11], this molecule showed a pEC50 of 8.36.
For the molecule `CC[C@]1(O)C[C@H]2CN(CCc3c([nH]c4ccccc34)[C@@](C(=O)OC)(c3cc4c(cc3OC)N(C=O)[C@H]3[C@@](O)(C(=O)OC)[C@H](OC(C)=O)[C@]5(CC)C=CCN6CC[C@]43[C@@H]65)C2)C1` [VINCRISTINE], in data set [18], the viability at 2.5 µM stood at 80%. In addition, the Activity in data set [19] was 20%. Further, the result with CCRF-CEM was Active. For the same molecule, the pIC50 in the data set on MDA-MB-231 [8] is 8.80.
